The text below walks through data of ChEMBL document CHEMBL1828604, “Antifungal activity of a series of 1,2-benzisothiazol-3(2H)-one derivatives” (Bioorg Med Chem, 2011).

≈ marks a conversion by molar mass, not a printed value. Bounds are passed on as bounds.

As a reminder, the MIC50 is the lowest concentration that inhibits either 50% of growth or 50% of the strains tested, depending on the study. What is called CC50 is the concentration at which the toxic effect on the cells reaches its halfway point. A lower CC50 goes with greater toxicity to the cells.

In one data set the test system is Candida albicans. Nature of the data set: Antifungal activity against Candida albicans CAF-2 after 24 hrs by broth microdilution method. Conditions: CAF-2, 24 h. In kind it is functional. The method, boiled down:
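Broth microdilution per CLSI M27-A3: 1000 cells per well in RPMI, two-fold compound dilutions from 0.1 to 50 μg/ml, final volume 100 μL RPMI. MIC-50 is the lowest concentration that inhibits growth to half the OD of the untreated control.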
In general terms: In broth dilution the organism is exposed to a series of concentrations in liquid medium.

Data set [1] is described as follows: Ratio of CC50 for human HepG2 cells to MIC50 for antifungal activity. In kind it is functional.
Data set [2] deals with Cryptococcus neoformans. Nature of the data set: Antifungal activity against Cryptococcus neoformans JEC-21 after 72 hrs by broth microdilution method. The format is functional. Particulars: JEC-21, 72 h. The method, boiled down: (§1)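 Broth microdilution per CLSI M27-A3 and M38-A2. 1000 cells per well in RPMI (final 100 µL) with two-fold compound dilutions from 0.1 to 50 µg/ml. MIC-50 is the lowest concentration that cuts growth to half the OD of the untreated control. Candida species are clinical strains. A. fumigatus strain is AF-294.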

The subject of a further data set is Candida tropicalis. Kind of data set: Antifungal activity against Candida tropicalis after 24 hrs by broth microdilution method. The format is functional. The method, boiled down: as §1
Data set [3] is described as follows: Cytotoxicity against human HepG2 cells after 48 hrs by neutral red cell viability assay. The format is cell-based. The method, boiled down: (§2)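 Neutral red viability assay on HepG2 human hepatoma cells at defined compound concentrations, exposure 24, 48 or 72 h. CC-50 was calculated from the viability data.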
A further data set has as its system Nakaseomyces glabratus. Kind of data set: Antifungal activity against Candida glabrata after 24 hrs by broth microdilution method. The format is functional. A digest of the protocol:
as §1

Data set [4] is described as follows: Antifungal activity against Candida apicola after 24 hrs by broth microdilution method. In kind it is functional. The method, boiled down:
as §1

Data set [5] concerns Cryptococcus neoformans. Nature of the data set: Antifungal activity against Cryptococcus neoformans H-99 after 72 hrs by broth microdilution method. Conditions: H-99, 72 h. In kind it is functional. A digest of the protocol: as §1
In data set [6] the test system is Meyerozyma guilliermondii. Kind of data set: Antifungal activity against Candida guilliermondii after 24 hrs by broth microdilution method. In kind it is functional. The method, boiled down:
as §1

The next data set relates to Huh-7. Kind of data set: Cytotoxicity against human HuH7 cells by MTT assay. In kind it is cell-based. Background: Tetrazolium assays rely on reduction of a dye to a coloured formazan, in cell work by metabolically active cells.
A short description of data set [7]: Cytotoxicity against human HepG2 cells after 72 hrs by neutral red cell viability assay. In kind it is cell-based. The method, boiled down:
as §2

For a further data set, the system named is Aspergillus fumigatus. Kind of data set: Antifungal activity against Aspergillus fumigatus AF-294 after 48 hrs by broth microdilution method. Particulars: AF-294, 48 h.
The next data set concerns HepG2. Kind of data set: Cytotoxicity against human HepG2 cells by MTT assay. The format is cell-based. The method, boiled down:
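MTT viability assay at defined compound concentrations in human hepatoma cell lines HepG2 and Huh7.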

Data set [8] in a line: Cytotoxicity against human HepG2 cells after 24 hrs by neutral red cell viability assay. In kind it is cell-based. The method, boiled down: as §2
The test system of another data set is Candida parapsilosis. Kind of data set: Antifungal activity against Candida parapsilosis after 24 hrs by broth microdilution method. In kind it is functional. Particulars: Lodderomyces parapsilosis. The method, boiled down: as §1
The next data set deals with Clavispora lusitaniae. Kind of data set: Antifungal activity against Candida lusitaniae after 24 hrs by broth microdilution method. The format is functional. The method, boiled down: as §1

`CCN(Cc1ccccc1)C(=O)Cn1sc2ccccc2c1=O`: the MIC50 in the data set with Candida albicans is 6.4 µg/mL (≈ 19.6 µM).
For the compound `CN(Cc1ccccc1)C(=O)Cn1sc2ccccc2c1=O`, the MIC50 (in the data set on Candida albicans; with Cryptococcus neoformans [2]; in the data set with Candida tropicalis; in the data set on Nakaseomyces glabratus; in data set [4]; against Cryptococcus neoformans [5]) was 1.6 µg/mL (≈ 5.12 µM) throughout. The MIC50 in data set [6] was found to be 1.6 µg/mL (≈ 5.12 µM); in the data set with Aspergillus fumigatus it was 12.5 µg/mL (≈ 40 µM); with Candida parapsilosis, 1.6 µg/mL (≈ 5.12 µM); with Clavispora lusitaniae, 1.6 µg/mL (≈ 5.12 µM). In addition, in data set [1], the Ratio is 15. In data set [3], this compound had a CC50 at 48 h of 25.7 µg/mL (≈ 82.3 µM). Further, the Activity entry in the data set with Huh-7 and in the data set on HepG2 was “Toxic” each time. Also, the CC50 at 72 h in data set [7] worked out at 23.2 µg/mL (≈ 74.3 µM). This compound also came in with a CC50 at 24 h in [8] of 62.2 µg/mL (≈ 199 µM).
Compound `C[C@@H](NC(=O)Cn1sc2ccccc2c1=O)c1ccccc1` gave an MIC50 against Candida albicans of 6.4 µg/mL (≈ 20.5 µM).
As to `O=C(Cn1sc2ccccc2c1=O)NCCc1ccccc1`, in the data set on Candida albicans, the MIC50 was greater than 50 µg/mL.
For `COc1ccc(CNC(=O)Cn2sc3ccccc3c2=O)cc1`, the MIC50 against Candida albicans amounted to 3.2 µg/mL (≈ 9.74 µM).
With `OC(Cn1cncn1)(Cn1cncn1)c1ccc(F)cc1F` [FLUCONAZOLE], the MIC50 in the data set with Candida albicans is 0.2 µg/mL (≈ 0.653 µM); with Cryptococcus neoformans [2], greater than 64 µg/mL; against Candida tropicalis, 16 µg/mL (≈ 52.2 µM); with Nakaseomyces glabratus, 3.2 µg/mL (≈ 10.4 µM); in data set [4] it was 0.2 µg/mL (≈ 0.653 µM); against Cryptococcus neoformans [5] it was greater than 64 µg/mL. For the same compound, the MIC50 in data set [6] amounted to 6.4 µg/mL (≈ 20.9 µM); against Aspergillus fumigatus, 16 µg/mL (≈ 52.2 µM); in the data set on Candida parapsilosis, 0.4 µg/mL (≈ 1.31 µM); in the data set on Clavispora lusitaniae it was 3.2 µg/mL (≈ 10.4 µM).
Regarding `COC(=O)c1cccc(NC(=O)Cn2sc3ccccc3c2=O)c1`, the MIC50 in the data set on Candida albicans amounted to 12.5 µg/mL (≈ 36.5 µM).
`C[C@H](NC(=O)Cn1sc2ccccc2c1=O)c1ccccc1`: the MIC50 against Candida albicans came to 6.4 µg/mL (≈ 20.5 µM).
In the case of `O=C(Cn1sc2ccccc2c1=O)NCc1ccccc1`, the MIC50 with Candida albicans was determined as 3.2 µg/mL (≈ 10.7 µM). Against the preceding compound, the MIC50 is about 2-fold lower.
Still for that read-out and setting: for `O=C(Cn1sc2ccccc2c1=O)NCc1ccc(F)cc1` the value was 1.6 µg/mL (≈ 5.06 µM); for `COC(=O)c1ccccc1NC(=O)Cn1sc2ccccc2c1=O`, 6.4 µg/mL (≈ 18.7 µM); for `O=C(Cn1sc2ccccc2c1=O)NC12CC3CC(CC(C3)C1)C2`, 3.2 µg/mL (≈ 9.34 µM).
Same read-out and setting: next, `CCN(CC)C(=O)Cn1sc2ccccc2c1=O`: greater than 50 µg/mL.
With `O=C(Cn1sc2ccccc2c1=O)NCCN1CCOCC1`, the MIC50 with Candida albicans was greater than 50 µg/mL.
In turn, `CC(C(=O)N(C)Cc1ccccc1)n1sc2ccccc2c1=O` (racemic) came in with an MIC50 against Candida albicans of 25 µg/mL (≈ 76.6 µM).
In turn, `COc1cccc(CNC(=O)Cn2sc3ccccc3c2=O)c1` registered an MIC50 in the data set with Candida albicans of 3.2 µg/mL (≈ 9.74 µM).
For the compound `CN(C(=O)Cn1sc2ccccc2c1=O)c1ccccc1`, in the data set with Candida albicans, the MIC50 is greater than 50 µg/mL.
Compound `O=C(Cn1sc2ccccc2c1=O)Nc1ccccc1` registered an MIC50 against Candida albicans of 6.4 µg/mL (≈ 22.5 µM).
Compound `CC(C(=O)NCc1ccccc1)n1sc2ccccc2c1=O` (racemic) showed an MIC50 against Candida albicans greater than 50 µg/mL.
The compound `O=C(Cn1sc2ccccc2c1=O)Nc1nccs1` showed an MIC50 against Candida albicans greater than 50 µg/mL.
